Broadly, the Kd is a measure of binding affinity in units of concentration. What is called AUC(0-t) is the area under the concentration-time curve up to a stated or last time point. The term Cmax denotes the peak of the concentration-time curve. A word on the half-life: it is how long it takes for the measured level to halve. Read a low half-life as rapid decline.

Where only a bound is given, the exact number is not on record here.

Data set [1] deals with VEGFR2 kinase. The conditions noted are these: read-out: IC50 VEGFR2 kinase (reported); cited from earlier work.
For data set [2], the target named is T1, bone morphogenic protein receptor type 2 (BMPR2) (Homo sapiens, UniProt Q13873).
T1 sequence (Q13873 27-1038): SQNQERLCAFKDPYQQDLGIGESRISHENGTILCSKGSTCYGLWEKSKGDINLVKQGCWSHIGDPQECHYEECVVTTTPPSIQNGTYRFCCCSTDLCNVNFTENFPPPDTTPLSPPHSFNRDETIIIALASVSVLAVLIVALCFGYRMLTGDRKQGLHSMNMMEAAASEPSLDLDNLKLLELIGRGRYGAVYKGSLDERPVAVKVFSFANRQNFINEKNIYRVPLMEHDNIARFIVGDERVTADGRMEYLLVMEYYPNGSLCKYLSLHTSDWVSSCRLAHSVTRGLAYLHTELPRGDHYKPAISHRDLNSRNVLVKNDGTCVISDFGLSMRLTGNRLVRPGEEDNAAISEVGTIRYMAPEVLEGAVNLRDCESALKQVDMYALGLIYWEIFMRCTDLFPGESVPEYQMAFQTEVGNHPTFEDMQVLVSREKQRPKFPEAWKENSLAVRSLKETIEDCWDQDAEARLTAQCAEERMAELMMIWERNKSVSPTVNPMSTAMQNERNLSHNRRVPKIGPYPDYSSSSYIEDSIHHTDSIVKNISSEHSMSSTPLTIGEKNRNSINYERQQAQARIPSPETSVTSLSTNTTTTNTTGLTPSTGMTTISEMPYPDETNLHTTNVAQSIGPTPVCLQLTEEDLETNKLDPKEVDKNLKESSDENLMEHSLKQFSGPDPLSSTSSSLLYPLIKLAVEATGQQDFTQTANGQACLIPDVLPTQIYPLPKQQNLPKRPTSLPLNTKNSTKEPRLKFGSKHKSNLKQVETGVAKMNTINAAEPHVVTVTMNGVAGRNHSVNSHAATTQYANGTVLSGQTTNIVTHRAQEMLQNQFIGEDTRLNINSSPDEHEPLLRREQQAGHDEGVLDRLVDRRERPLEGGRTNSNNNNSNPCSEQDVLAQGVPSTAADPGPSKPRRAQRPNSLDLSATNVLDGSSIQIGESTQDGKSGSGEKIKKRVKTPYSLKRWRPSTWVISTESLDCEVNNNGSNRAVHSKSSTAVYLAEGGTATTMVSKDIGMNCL
As to the kind of experiment: KdELECT assay, inhibitor binding constant for BMPR2.

Data set [3] has as its system Male SD rats. Description: Drug plus three weeks hypoxia. It is filed as in vivo, rat. As to conditions: for Right ventricular systolic pressure (RVSP): 17.8 µg/h Alzet osmotic pump for 14 of 21 days of hypoxia; for RVH compared to the normal control group: 28 days post-hypoxia; for Induction of severe PAH: drug plus hypoxia, rats. The procedure, abridged: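 Male SD rats got test compound 20 mg/kg SC once or 17.8 μg/h by osmotic minipump, then 3 weeks at FiO2 10% and 14 or 28 days normoxia; untreated normoxic rats as controls. Under isoflurane, RV pressure by sternotomy catheter; RV free wall, IVS, LV weighed. Lungs perfused with 10% formalin, H&E 8 μm sections, lumen/media area ratio, ≥20 arterioles/section. RV Picro-Sirius red staining.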

Data set [4] relates to human umbilical vein endothelial cell (HUVEC). Description: HUVEC proliferation assay. It is filed as cell-based. The conditions noted are these: read-out: IC50 HUVECs proliferation.
Data set [5] is described as follows: Pharmacokinetic studies in Sprague Dawley rats. In kind it is in vivo. As to conditions: rat, plasma.
Data set [6] deals with MRC5. As to the kind of experiment: MRC5 proliferation assay. It is filed as cell-based. As to conditions: Homo sapiens, MRC5, read-out: IC50 MRC5 proliferation.
The target in data set [7] is VEGFR2 (Homo sapiens, UniProt P35968). Description: KINOMEscan Profiling against 468 human kinases: VEGFR2. As to conditions: 10,000 nM. It is filed as binding.
[8] abbreviates: other: via an Alzet pump, 12 mg/kg.

VEGFR2, sequence (P35968 20-1356): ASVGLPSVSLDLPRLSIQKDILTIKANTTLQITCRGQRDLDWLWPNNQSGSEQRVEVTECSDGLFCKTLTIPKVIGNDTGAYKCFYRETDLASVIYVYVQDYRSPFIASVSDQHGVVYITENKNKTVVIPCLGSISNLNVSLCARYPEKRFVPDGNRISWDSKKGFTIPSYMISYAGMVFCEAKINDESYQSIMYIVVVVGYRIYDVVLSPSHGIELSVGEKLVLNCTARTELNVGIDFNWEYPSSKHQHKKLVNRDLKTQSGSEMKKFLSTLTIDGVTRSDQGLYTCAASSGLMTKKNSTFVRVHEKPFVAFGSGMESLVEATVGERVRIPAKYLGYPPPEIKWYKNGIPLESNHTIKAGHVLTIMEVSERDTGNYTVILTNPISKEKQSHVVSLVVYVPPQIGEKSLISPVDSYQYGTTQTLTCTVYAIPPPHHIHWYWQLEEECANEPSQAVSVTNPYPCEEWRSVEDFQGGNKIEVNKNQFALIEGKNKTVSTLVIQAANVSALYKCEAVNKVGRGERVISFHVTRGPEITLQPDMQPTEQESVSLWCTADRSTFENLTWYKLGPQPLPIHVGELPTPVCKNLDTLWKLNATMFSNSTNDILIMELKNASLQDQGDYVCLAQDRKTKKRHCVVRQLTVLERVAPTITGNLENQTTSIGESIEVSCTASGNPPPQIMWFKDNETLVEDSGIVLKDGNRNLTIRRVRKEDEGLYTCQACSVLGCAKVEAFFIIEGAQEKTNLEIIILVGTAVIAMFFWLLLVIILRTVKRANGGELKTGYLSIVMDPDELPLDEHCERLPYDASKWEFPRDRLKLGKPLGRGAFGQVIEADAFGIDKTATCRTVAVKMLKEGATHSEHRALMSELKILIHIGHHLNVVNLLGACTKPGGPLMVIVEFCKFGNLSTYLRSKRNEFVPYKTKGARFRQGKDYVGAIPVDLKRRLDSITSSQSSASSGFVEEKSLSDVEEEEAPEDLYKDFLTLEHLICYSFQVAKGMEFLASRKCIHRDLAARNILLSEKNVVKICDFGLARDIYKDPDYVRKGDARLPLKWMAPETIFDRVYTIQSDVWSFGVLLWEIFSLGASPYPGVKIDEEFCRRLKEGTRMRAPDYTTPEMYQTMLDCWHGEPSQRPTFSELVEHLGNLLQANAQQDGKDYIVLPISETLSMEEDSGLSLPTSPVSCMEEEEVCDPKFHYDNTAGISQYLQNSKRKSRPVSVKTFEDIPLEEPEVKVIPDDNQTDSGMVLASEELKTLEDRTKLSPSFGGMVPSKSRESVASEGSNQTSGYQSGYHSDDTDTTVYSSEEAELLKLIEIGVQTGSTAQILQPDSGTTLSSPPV

For the compound `COc1cc2nccc(Oc3ccc(NC(=O)C4(C(=O)Nc5ccc(F)cc5)CC4)cc3)c2cc1OC` [Cabozantinib, cabozantinib], the IC50 in data set [1] was 0.035 nM; in data set [4], 4.9 nM; in data set [6], 0.549 µM. The same compound registered a Kd in data set [2] greater than 10 µM. Further, the “Right ventricular systolic pressure (RVSP)” value in data set [3] (14 days after removal from hypoxia, mean ± SEM) is on record as 40.0 ± 3.1 mmHg; in data set [3] (28 days after removal from hypoxia, mean ± SEM), 27.9 ± 1.9 mmHg. Besides, the “RVH by Fulton's Index (RV/(LV + IVS))” value in data set [3] (14 days post-hypoxia, Cabo = SC + Alzet groups, mean ± SEM) is reported as 0.36 ± 0.02. Besides, the “RVH compared to the normal control group” value in data set [3] was “no significant difference”. In addition, the “Induction of severe PAH” value in data set [3] is recorded as “did not induce severe PAH”. In addition, the AUC(0-t) in data set [5] (setting [8]) was determined as 16800 ng·h/mL; in data set [5] (sc, 20 mg/kg), 27500 ng·h/mL. The Cmax in data set [5] (setting [8]) was 238 ± 83 ng/mL; in data set [5] (sc, 20 mg/kg), 1620 ± 103 ng/mL. For the same compound, the half-life in data set [5] (setting [8]) is 2580 ± 480 min; in data set [5] (sc, 20 mg/kg), 1540 ± 648 min.
Regarding `Cc1cc(C)c(/C=C2\C(=O)Nc3ccccc32)[nH]1` [SU5416], the “Activity against VEGFR2 in kinome screen” value in data set [7] was “potent”. Further, in data set [3], the “RVH compared to the normal control group” value is “significantly increased” and the “Induction of severe PAH” value was “induced severe PAH”. In addition, the “RV fibrosis (Picro-Sirius red, qualitative)” value in data set [3] (days 14 and 28 after removal from hypoxia, SU5416H vs CaboH groups) is recorded as “increase in RV fibrosis”. Further, in data set [4], the IC50 was 330 nM. In data set [5] (sc, 20 mg/kg), this compound gave an AUC(0-t) of 12.6 ± 2 ng·h/mL, a Cmax of 4.97 ± 2.3 ng/mL and a half-life of 300 ± 282 min. Further, the IC50 in data set [6] was found to be 11.7 µM.

Values taken from publication PMC8202272 (Pulmonary Circulation, 2021).
